For six molecules, Ki results are on record in ChEMBL document CHEMBL1145212, “Fluorinated diaryl sulfides as serotonin transporter ligands: synthesis, structure-activity relationship study, and in vivo evaluation of fluorine-18-labeled compounds as PET imaging agents” (J Med Chem, 2005).

Type in all cases: cell-based
Assay [1] has as its target Sodium-dependent serotonin transporter (Homo sapiens, UniProt P31645). Put plainly: In vitro displacement of [3H]paroxetine from human serotonin transporter expressed in HEK293 cells.
The target of assay [2] is Sodium-dependent noradrenaline transporter (Homo sapiens, UniProt P23975). Put plainly: In vitro displacement of [3H]nisoxetine from human norepinephrine transporter expressed in HEK293 cells. Put shortly:
(§1)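 Competitive binding using cloned human transporters expressed in HEK-293 cells. NET was labelled with [³H]nisoxetine and DAT with [³H]GBR12935, following a previously published procedure.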

Assay [3] concerns the target Sodium-dependent dopamine transporter (Homo sapiens, UniProt Q01959). The assay can be described thus: In vitro displacement of [3H]GBR-12935 from human dopamine transporter expressed in HEK293 cells. In a few lines: as §1

Sodium-dependent serotonin transporter, sequence (P31645 whole entry): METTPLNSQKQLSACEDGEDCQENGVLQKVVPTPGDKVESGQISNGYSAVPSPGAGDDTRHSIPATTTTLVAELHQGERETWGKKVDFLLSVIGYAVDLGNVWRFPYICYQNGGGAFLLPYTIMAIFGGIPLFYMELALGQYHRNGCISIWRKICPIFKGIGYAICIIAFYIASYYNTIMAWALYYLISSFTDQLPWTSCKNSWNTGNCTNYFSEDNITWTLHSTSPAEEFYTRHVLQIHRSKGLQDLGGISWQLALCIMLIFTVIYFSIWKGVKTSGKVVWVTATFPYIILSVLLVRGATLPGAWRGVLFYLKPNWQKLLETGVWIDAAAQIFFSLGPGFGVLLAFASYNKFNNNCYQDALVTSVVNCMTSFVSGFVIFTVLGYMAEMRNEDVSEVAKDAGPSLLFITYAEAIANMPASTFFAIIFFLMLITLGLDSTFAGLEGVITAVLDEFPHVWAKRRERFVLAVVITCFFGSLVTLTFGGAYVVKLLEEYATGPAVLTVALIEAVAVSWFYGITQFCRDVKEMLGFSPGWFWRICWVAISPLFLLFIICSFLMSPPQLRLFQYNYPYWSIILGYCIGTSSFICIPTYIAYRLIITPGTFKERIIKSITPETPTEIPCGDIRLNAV
Sodium-dependent dopamine transporter, sequence (Q01959 whole entry): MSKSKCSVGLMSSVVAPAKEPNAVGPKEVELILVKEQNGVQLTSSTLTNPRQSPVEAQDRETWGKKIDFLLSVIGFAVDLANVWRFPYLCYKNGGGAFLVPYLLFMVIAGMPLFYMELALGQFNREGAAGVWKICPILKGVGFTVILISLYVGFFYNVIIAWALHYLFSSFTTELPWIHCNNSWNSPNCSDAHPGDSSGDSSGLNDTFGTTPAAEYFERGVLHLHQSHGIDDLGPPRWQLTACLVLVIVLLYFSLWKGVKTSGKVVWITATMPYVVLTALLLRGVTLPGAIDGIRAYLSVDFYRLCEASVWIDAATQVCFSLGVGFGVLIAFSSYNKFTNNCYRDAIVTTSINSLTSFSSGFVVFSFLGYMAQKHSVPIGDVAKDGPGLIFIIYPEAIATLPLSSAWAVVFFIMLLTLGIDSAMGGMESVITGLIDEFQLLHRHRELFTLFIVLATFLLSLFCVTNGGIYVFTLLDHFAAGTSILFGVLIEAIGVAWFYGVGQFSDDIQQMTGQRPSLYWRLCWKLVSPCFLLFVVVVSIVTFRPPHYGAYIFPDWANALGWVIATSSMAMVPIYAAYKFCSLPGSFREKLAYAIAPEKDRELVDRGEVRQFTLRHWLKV
Sodium-dependent noradrenaline transporter, sequence (P23975 whole entry): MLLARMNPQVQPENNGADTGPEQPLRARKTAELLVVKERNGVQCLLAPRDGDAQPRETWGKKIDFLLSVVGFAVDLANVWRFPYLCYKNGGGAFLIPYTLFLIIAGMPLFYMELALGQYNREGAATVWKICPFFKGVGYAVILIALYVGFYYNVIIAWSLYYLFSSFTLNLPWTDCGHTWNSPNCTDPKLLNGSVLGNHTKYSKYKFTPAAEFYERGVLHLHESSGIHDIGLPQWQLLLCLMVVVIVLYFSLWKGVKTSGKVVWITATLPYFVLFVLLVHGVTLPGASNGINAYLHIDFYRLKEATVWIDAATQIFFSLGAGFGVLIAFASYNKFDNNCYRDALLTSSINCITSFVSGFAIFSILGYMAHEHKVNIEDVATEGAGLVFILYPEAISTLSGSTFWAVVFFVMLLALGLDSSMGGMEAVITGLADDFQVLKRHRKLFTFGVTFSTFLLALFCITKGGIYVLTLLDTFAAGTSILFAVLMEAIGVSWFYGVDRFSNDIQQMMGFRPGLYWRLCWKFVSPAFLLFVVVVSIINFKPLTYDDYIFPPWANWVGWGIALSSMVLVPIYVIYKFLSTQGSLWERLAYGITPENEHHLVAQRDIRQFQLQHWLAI

Turning to `Cc1ccc(Sc2ccccc2CNCCCF)c(N)c1`, the inhibition constant (Ki) in assay [1] is 518 nM; in assay [2], 4330 nM; in assay [3], over 10000 nM.
`Cc1ccc(Sc2ccccc2CN(C)C)c(N)c1` registered a Ki in assay [1] of 1.19 nM.
Turning to `CN(C)Cc1ccccc1Sc1ccc(CO)cc1N`, the Ki in assay [1] was 0.8 nM; in assay [2], 787 nM; in assay [3] it was 3610 nM.
For the molecule `Cc1ccc(Sc2ccccc2CNCCF)c(N)c1`, the Ki was determined as 71.3 nM in assay [1], 3910 nM in assay [2] and 4430 nM in assay [3].
With `CN(C)Cc1ccccc1Sc1ccc(C#N)cc1N` [DASB], in assay [1], affinity was put at a Ki of 1.12 nM.
On the same count and under the same terms, in the case of `CN(C)Cc1ccccc1Sc1ccc(I)cc1N` it was 1.07 nM.
